Here are results for 25 compounds from ChEMBL document CHEMBL4130474, “Spirotriazoline oxindoles: A novel chemical scaffold with in vitro anticancer properties” (Eur J Med Chem, 2017).

The subject of one data set is MDA-MB-231. The data set can be described thus: Antiproliferative activity in human MDA-MB-231 cells incubated for 72 hrs by MTT assay. It is filed as functional, cell-based. The following applies: MDA-MB-231, 72 h. In outline: (§1)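 Cells grown in RPMI 1640 with 10% FBS, penicillin/streptomycin; seeded at 2 × 10⁵ cells/mL, allowed to adhere 24 h, then exposed 72 h to compounds diluted in medium from DMSO stocks. MTT added after medium change, 3 h, formazan dissolved in DMSO, absorbance at 570 nm. Triplicate wells, at least 3 independent experiments; IC50 by non-linear regression.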

The next data set deals with MCF7. The data set can be described thus: Antiproliferative activity in human MCF7 cells incubated for 72 hrs by MTT assay. It is filed as functional, cell-based. The following applies: MCF7, 72 h. In outline: as §1
The subject of data set [1] is HCT-116. Briefly: Antiproliferative activity in p53 (+/+) human HCT116 cells incubated for 72 hrs by MTS assay. It is filed as functional, cell-based. The following applies: HCT-116, 72 h. In a few lines: (§2)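 HCT116 p53(+/+) or p53(−/−) seeded at 1 × 10⁵ cells/mL, adhered 24 h, then treated 72 h with compounds diluted from DMSO stocks. Viability by MTS (CellTiter96 AQueous) with absorbance at 490 nm. Duplicate wells, three independent experiments; IC50 by non-linear regression.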
(In general: Tetrazolium assays rely on reduction of a dye to a coloured formazan, in cell work by metabolically active cells.)

Data set [2] in a line: Selectivity index, ratio of IC50 for antiproliferative activity in HEK293T cells to IC50 for antiproliferative activity in human p53 (-/-) human HCT116 cells. It is filed as toxicity, cell-based. The following applies: HEK293T cells versus p53 (-/-) HCT116 cells, read-out: Ratio IC50.
Data set [3] in a line: Selectivity index, ratio of IC50 for antiproliferative activity in HEK293T cells to IC50 for antiproliferative activity in human MCF7 cells. The following applies: HEK293T cells versus MCF7 cells, read-out: Ratio IC50. It is filed as toxicity, cell-based. In a few lines:
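Ratio of HEK 293T IC50 to MCF-7 IC50 from 72 h MTT assays.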

Data set [4] can be described thus: Selectivity index, ratio of IC50 for antiproliferative activity in HEK293T cells to IC50 for antiproliferative activity in human p53 (+/+) human HCT116 cells. Format: toxicity, cell-based. The following applies: HEK293T cells versus p53 (+/+) HCT116 cells, read-out: Ratio IC50.
The test system of a further data set is HEK-293T. The data set can be described thus: Antiproliferative activity in human HEK293T cells incubated for 72 hrs by MTT assay. It is filed as cell-based. In a few lines:
as §1

In data set [5] the test system is HCT-116. Briefly: Antiproliferative activity in p53 (-/-) human HCT116 cells incubated for 72 hrs by MTS assay. It is filed as functional, cell-based. The following applies: HCT-116, 72 h. In a few lines:
as §2

A short description of data set [6]: […], ratio of IC50 for antiproliferative activity in HEK293T cells to IC50 for antiproliferative activity in human MDA-MB-231 cells. Format: toxicity, cell-based. The following applies: HEK293T cells versus MDA-MB-231 cells, read-out: Ratio IC50. In outline:
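Ratio of HEK 293T IC50 to MDA-MB-231 IC50 from 72 h MTT assays.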

Regarding `O=C1Nc2ccc(Br)cc2[C@]12[C@@H](c1cccc(Cl)c1)C(c1ccccc1)=NN2c1ccccc1`, the IC50 (in general, the point on the concentration scale where inhibition reaches its midpoint) in the data set with MDA-MB-231 was found to be 12.6 µM; in the data set on MCF7, 10 µM.
For `O=C1Nc2ccccc2C12N(c1ccccc1Cl)N=C(c1ccccc1)N2c1ccc(Cl)cc1` (configuration not stated), in that order: 24.8 µM and 28.4 µM.
On to `O=C1Nc2ccc(Br)cc2C12N(c1ccccc1)N=C(c1cccc(Cl)c1)N2c1cccc(Cl)c1` (configuration not stated), for which the IC50 stood at 12.6 µM with HCT-116 [1]; 12.5 µM in the data set on HEK-293T; 10.2 µM with MDA-MB-231; 8 µM in the data set on MCF7; 13 µM in the data set on HCT-116 [5]. Further, the selectivity ratio in [2], in data set [3] and in data set [4] was less than 2 in each case.
With `COc1ccc(C2=NN(c3ccccc3)C3(C(=O)Nc4ccc(Br)cc43)N2c2cccc(Cl)c2)cc1` (configuration not stated), the IC50 was 22.2 µM in the data set on HCT-116 [1]; 25.9 µM with HEK-293T; 14.1 µM with MDA-MB-231; 12.3 µM with MCF7; 25.8 µM in the data set on HCT-116 [5]. In addition, the selectivity ratio in data set [2], in [3] and in data set [4] was less than 2 in each case.
Take `O=C1Nc2ccc(Cl)cc2C12N(c1ccccc1)N=C(c1ccccc1)N2c1ccccc1` (configuration not stated): the IC50 in the data set on HCT-116 [1] was found to be 21.6 µM; in the data set on HEK-293T it was 32.6 µM; in the data set on MDA-MB-231 it was 11.7 µM; in the data set with MCF7, 19.1 µM; in the data set on HCT-116 [5], 22.1 µM. For the same compound, the selectivity ratio in data set [2], in data set [3] and in data set [4] was less than 2 each time.
`O=C1Nc2ccc(Br)cc2C12N(c1cccc(Cl)c1)N=C(c1ccccc1)N2c1cccc(Cl)c1` (configuration not stated): the IC50 in the data set with HCT-116 [1] amounted to 12 µM; with HEK-293T, 16.9 µM; with MDA-MB-231, 10.7 µM; in the data set on MCF7, 9.8 µM; in the data set with HCT-116 [5], 13.1 µM. The selectivity ratio in data set [2], in data set [3] and in data set [4] was less than 2 each time.
In the data set on MCF7, `O=C1Nc2ccccc2[C@]12[C@@H](c1ccccc1)C(c1ccccc1)=NN2c1ccccc1` registered an IC50 greater than 100 µM.
As to `O=C1Nc2ccccc2C12N(c1cccc(Cl)c1)N=C(c1ccccc1)N2c1ccc(Cl)cc1` (configuration not stated), the IC50 came to 19.8 µM with HCT-116 [1]; 15.4 µM with HEK-293T; 15.7 µM in the data set on MDA-MB-231; 14.2 µM with MCF7; 18.5 µM in the data set with HCT-116 [5]. For the same compound, the selectivity ratio in data set [2], in [3] and in [4] was less than 2 in each case.
As for `O=C1Nc2c(Cl)cccc2[C@]12[C@@H](c1ccccc1)C(c1ccccc1)=NN2c1ccccc1`, the selectivity ratio in [3] was greater than 4.5. The IC50 in the data set on HEK-293T is greater than 100 µM; in the data set on MDA-MB-231, 16.9 µM; in the data set with MCF7, 22.4 µM.
As to `O=C1Nc2ccc(Br)cc2C12N(c1ccccc1Cl)N=C(c1ccccc1)N2c1cccc(Cl)c1` (configuration not stated), the IC50 with HCT-116 [1] was determined as 21.5 µM; in the data set on HEK-293T, 20.9 µM; in the data set with MDA-MB-231, 11.7 µM; with MCF7, 10.2 µM; in the data set on HCT-116 [5], 31.6 µM. The selectivity ratio in data set [2], in data set [3] and in [4] was less than 2 each time.
For `O=C1Nc2ccccc2C12N(c1ccccc1)N=C(c1ccccc1)N2c1cccc(Cl)c1` (configuration not stated), the IC50 in the data set with HCT-116 [1] is 19.9 µM; with HEK-293T, 25.7 µM; with MDA-MB-231, 12.5 µM; in the data set on MCF7 it was 13.7 µM; in the data set with HCT-116 [5], 22.1 µM. For the same compound, the selectivity ratio in data set [2], in data set [3] and in data set [4] was less than 2 each time.
Consider `O=C1Nc2ccccc2C12N(c1ccccc1)N=C(c1cccc(Cl)c1)N2c1ccc(Cl)cc1` (configuration not stated), for which the IC50 in the data set with HCT-116 [1] stood at 17.4 µM; with HEK-293T, 20.5 µM; in the data set on MDA-MB-231 it was 11.6 µM; in the data set on MCF7, 13.1 µM; with HCT-116 [5], 16.1 µM. The selectivity ratio in data set [2], in data set [3] and in data set [4] was less than 2 in each case.
Turning to `O=C1Nc2ccccc2C12N(c1ccccc1Cl)N=C(c1cccc(Cl)c1)N2c1ccc(Cl)cc1` (configuration not stated), the IC50 with HCT-116 [1] amounted to 25.3 µM; with HEK-293T, 35 µM; in the data set with MDA-MB-231 it was 14.5 µM; with MCF7, 13.1 µM; in the data set with HCT-116 [5], 34.6 µM. Also, the selectivity ratio in data set [2] was less than 2; in [3] it was 2.7; in data set [4], less than 2.
Turning to `O=C1Nc2ccccc2C12N(c1ccccc1)N=C(c1ccc(Cl)cc1)N2c1ccc(Cl)cc1` (configuration not stated), the IC50 was 16.8 µM in the data set with HCT-116 [1]; 22.7 µM with HEK-293T; 8.2 µM with MDA-MB-231; 10.9 µM with MCF7; 18.5 µM in the data set on HCT-116 [5]. The selectivity ratio in [2] is less than 2; in data set [3], 2.1; in [4], less than 2.
In the case of `O=C1Nc2ccc(Br)cc2C12N(c1ccccc1)N=C(c1ccc(Cl)cc1)N2c1cccc(Cl)c1` (configuration not stated), the IC50 was 10.8 µM in the data set with HCT-116 [1]; 20.3 µM in the data set on HEK-293T; 14.6 µM with MDA-MB-231; 10.1 µM in the data set on MCF7; 10.8 µM in the data set on HCT-116 [5]. The selectivity ratio in data set [2], in data set [3] and in [4] was less than 2 throughout.
On to `O=C1Nc2ccc(Br)cc2C12N(c1ccc(Cl)cc1)N=C(c1ccccc1)N2c1cccc(Cl)c1` (configuration not stated), for which the IC50 in the data set with HCT-116 [1] was determined as 15 µM; with HEK-293T it was 16.2 µM; in the data set with MDA-MB-231, 15 µM; in the data set on MCF7, 11.4 µM; in the data set on HCT-116 [5], 17.2 µM. For the same compound, the selectivity ratio in data set [2], in data set [3] and in data set [4] was less than 2 in each case.
`O=C1Nc2ccccc2C12N(c1ccccc1)N=C(c1ccccc1)N2c1ccc(Cl)cc1` (configuration not stated): the IC50 in the data set with HCT-116 [1] was 15 µM; with HEK-293T it was greater than 100 µM; in the data set on MDA-MB-231 it was 10.7 µM; with MCF7, 24.1 µM; in the data set with HCT-116 [5] it was 18.5 µM. Moreover, the selectivity ratio in [2] was 2.5 to 4.1; in data set [6], no less than 2.5; in data set [3] it was 2.5 to 4.1; in [4] it was 2.5 to 4.1.
As for `O=C1Nc2ccccc2C12N(c1ccc(Cl)cc1)N=C(c1ccccc1)N2c1ccc(Cl)cc1` (configuration not stated), the IC50 came out at 18.5 µM in the data set with HCT-116 [1]; 15.8 µM in the data set with HEK-293T; 9 µM in the data set on MDA-MB-231; 10.1 µM in the data set with MCF7; 18.7 µM with HCT-116 [5]. Moreover, the selectivity ratio in data set [2], in data set [3] and in data set [4] was less than 2 each time.
In the data set with HCT-116 [5], `COc1ccc(C2=N[C@@H](c3ccc(Cl)cc3)[C@@H](c3ccc(Cl)cc3)N2C(=O)N2CCNC(=O)C2)c(OC(C)C)c1` [NUTLIN-3] returned an IC50 of 47.8 µM.
Regarding `O=C1Nc2ccc(Br)cc2C12N(c1cccc(Cl)c1)N=C(c1cccc(Cl)c1)N2c1cccc(Cl)c1` (configuration not stated), the IC50 was found to be 10.2 µM with HCT-116 [1]; 9 µM in the data set with HEK-293T; 7 µM with MDA-MB-231; 6.9 µM with MCF7; 9 µM in the data set with HCT-116 [5]. For the same compound, the selectivity ratio in data set [2], in [3] and in [4] was less than 2 in each case.
Turning to `O=C1Nc2c(Cl)cccc2C12N(c1ccccc1)N=C(c1ccccc1)N2c1ccccc1` (configuration not stated), the IC50 in the data set on HCT-116 [1] was 23.7 µM; in the data set on HEK-293T, greater than 100 µM; in the data set on MDA-MB-231, 8.9 µM; in the data set on MCF7, 10.8 µM; in the data set on HCT-116 [5], 20.1 µM. Moreover, the selectivity ratio is 2.5 to 4.2 in [2], no less than 2.5 in [6], 2.5 to 9.3 in data set [3] and 2.5 to 4.2 in data set [4].
With `O=C1Nc2c(Br)cccc2C12N(c1ccccc1)N=C(c1ccccc1)N2c1ccccc1` (configuration not stated), the IC50 worked out at 23.7 µM with MDA-MB-231 and 21.8 µM with MCF7.
Regarding `O=C1Nc2ccc(Cl)cc2[C@]12[C@@H](c1ccccc1)C(c1ccccc1)=NN2c1ccccc1`, in the data set on MCF7, the IC50 was determined as 37.7 µM.
On to `O=C1Nc2ccccc2C12N(c1ccccc1)N=C(c1ccccc1)N2c1ccccc1` (configuration not stated), for which the figures for the IC50 in the data set on MDA-MB-231 and with MCF7 were 23.4 µM and 36.2 µM, respectively.
For `O=C1Nc2ccccc2C12N(c1ccccc1)N=C(c1ccccc1)N2c1ccc(F)c(Cl)c1` (configuration not stated), in that order: 32.3 µM and 19.5 µM.
